ALR inh – inhibitors of human sulfhydryl oxidase ALR | AID 485317 | inhibition, % (no concentration beside the values) | P55789 | purified ALR, DTT oxidation, H2O2 HRP-luminol luminescence | 290,000 compounds, 3.8% hits;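 active means mean replicate inhibition above about 79%, with every replicate also reaching it, limit read from the data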
Target sequence (P55789 whole entry, looked up): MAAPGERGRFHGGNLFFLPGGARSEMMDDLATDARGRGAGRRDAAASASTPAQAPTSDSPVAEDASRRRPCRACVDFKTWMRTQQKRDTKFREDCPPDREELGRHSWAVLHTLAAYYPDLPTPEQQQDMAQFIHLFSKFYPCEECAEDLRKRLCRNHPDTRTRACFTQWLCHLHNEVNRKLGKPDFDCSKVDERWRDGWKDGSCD
T cell HTS – T cell immune modulation candidate. response (vesicle binding), % at 7 µM. 330,000 compounds, 0.068% hits. 2C CD8+ T cell-vesicle binding, flow cytometry; hits give low values;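 active means response, share of CD8 T cells binding vesicles, and their 90th percentile fluorescence all below set limits, cut at about 80% in these data, passing the limit was not always enough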;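 further: values below 100% mean blocked vesicle binding to the CD8+ T cells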
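incubation = binding step 1.5 h, 37 °C, antibody labelling 20 min, ice | test system = 2C mouse CD8+ T cells | read-out basis = percent CD8+ FL2 mean versus row control | controls = Peptide-free naked vesicles (low) and QL9 vesicles with 0.7% DMSO vehicle (high) | detection = flow cytometry of vesicle-bound cells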
Glyco luc inh – N-linked glycosylation inhibition; D54 ERlucT glycosylation luciferase reporter, 24 h; percent of 100 nM tunicamycin response; reporter increase, % at 12.5 µM; 360,000 compounds, 0.23% hits;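 active means mean luciferase reporter signal, scaled so untreated is 0 and the glycosylation-blocking control 100, at or above a set limit in every replicate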;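 further: luciferase carries N-glycosylation sites so blocking glycosylation raises the light; 0% = median of neutral control wells and 100% = median of 100 nM tunicamycin wells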
* marks the source's active call; other numbers are inactive results; i = inactive; ? = inconclusive; nt = not tested or not shown. The full list was thinned out, with hits kept by preference.

SMILES | ALR inh | T cell HTS | Glyco luc inh
CCOc1ccc(S(=O)(=O)Nc2nc3ccccc3nc2Nc2ccc(N3CCOCC3)cc2)cc1 | 93.2* | i | 3.5
Cc1cccc(N2CCN(C(=O)C3CCC(=O)N(Cc4ccccc4F)C3)CC2)c1C (stereo not given) | -8.2 | 177.9 | -1.3
Cc1ccc2[nH]cc(CCNC(=O)c3cccs3)c2c1 | 97.5* | 200.9 | 0.9
CC1C/C(=N/NC(=O)c2ccc(CSc3nc4ccccc4[nH]3)cc2)CC(C)(C)C1 (stereo not given) | -47.5 | 183.3 | 0.2
CCn1c(NC(=O)c2ccc(C)cc2)c2ccccc2nc1=O | 95.4* | 259.5 | 2.4
CCOC(=O)c1ccc(Oc2cn[nH]c2-c2ccc(O)cc2O)cc1 | ? | 366.4 | -2.0
N#C/C(=N\Nc1ccc(F)cc1)C(=N)N1CCCCCC1 | -10.4 | 577.4 | -10.6
Nc1nc2c(nc(N3CCCCC3)n2[C@@H]2O[C@H](CO)[C@@H](O)[C@H]2O)c(=O)[nH]1 | 11.3 | 307.3 | 1.2
Cc1ccc(N2CCN(CC(O)COc3ccccc3)CC2)cc1 (stereo not given) | 95.0* | 177.1 | 2.6
CCOc1ncccc1C(=O)N1CCN(C(c2ccccc2)c2ccccc2)CC1 | 3.1 | 314.6 | -4.4
C#CCNCCS(=O)(=O)N(Cc1ccc(Br)cc1)[C@@H](CC(C)C)C(=O)O | nt | nt | 0.7
O=C1CN(C(=O)COC(=O)CCS(=O)(=O)c2ccccc2)c2ccccc2N1 | -0.4 | 348.0 | 1.6
CCn1ncc(C2=NOC(C(=O)NCc3ccc(Cl)cc3)C2)c1C (stereo not given) | -2.2 | 247.7 | 36.2*
C=CCn1c(O)c(N=NC(=O)CNC(=O)c2ccncc2)c2ccccc21 | 4.6 | 476.3 | 0.1
Cn1ccnc1SCC(=O)c1cc2ccccc2o1 | -1.6 | 410.3 | -1.8
Cc1cc2nccc(-c3ccc(OCCCF)cc3)n2n1 | 43.2 | 163.8 | -1.1
Cc1cc(C)nc(NC(=O)c2ccc(COc3ccccc3Cl)cc2)c1 | 97.4* | 211.6 | -1.7
O=[N+]([O-])c1ccc(-c2c[nH]c(=S)[nH]2)cc1 | 98.1* | 501.3 | 1.4
CN1CCOc2ccc(S(=O)(=O)NCCc3ccc(Cl)cc3)cc21 | 9.4 | 312.0 | 1.1
CC(=O)NNc1nc(-c2ccccc2)c2cc(Br)ccc2n1 | 0.2 | 237.4 | 2.6
CCOC(=O)N1CCN=C1SCc1ccc(C(F)(F)F)cc1 | -1.1 | 256.0 | 7.5
Cc1cccc(NC(=O)c2ncn3c2C(=O)N[C@@H](C)C3)c1 | nt | nt | -3.5
O=C(c1cc(Cl)nc2ccccc12)N(Cc1nnc(-c2ccccc2Cl)o1)C1CC1 | nt | 205.3 | -5.9
CCOc1cccc(-c2ccc3nncn3c2)c1 | nt | nt | 2.7
Cc1c(N(C)S(=O)(=O)c2ccc(Cl)c(C(=O)N3CCC(C(N)=O)CC3)c2)c(=O)n(-c2ccccc2)n1C | -6.2 | 229.8 | 2.0
SMILES | ALR inh | T cell HTS | Glyco luc inh
CCc1ccc(-n2c(=S)sc3c(=O)[nH]c(SCC(=O)NC4CCCCC4)nc32)cc1 | nt | nt | -0.9
CCc1ccc(NC(=O)CSc2ccc(-c3ccco3)nn2)cc1 | 98.3* | 398.6 | 0.8
COc1ccc(C(=O)NCCc2nnc3ccc(SCC(=O)Nc4ccccc4F)nn23)cc1 | 23.9 | 226.8 | nt
CN1/C(=C\C=O)C(C)(C)c2ccccc21 | -4.4 | 211.3 | -1.6
NC(=O)CSc1nnc(-c2ccccn2)n1Cc1ccco1 | -2.0 | 86.6 | 2.3
O=C(COC(=O)CNC(=O)c1ccccc1)Nc1ccc(Cl)cn1 | 11.7 | 166.5 | 1.8
O=S(=O)(C/C(=C/CO)S(=O)(=O)c1ccccc1)c1ccccc1 | 98.6* | 362.3 | -11.1
CCC/C(O)=C1\C(=O)CC(C)(C)CC1=Nc1ccccc1O | 87.2* | 228.6 | -2.0
